# Results as given in ChEMBL document CHEMBL4613267, “Novel Potent Muscarinic Receptor Antagonists: Investigation on the Nature of Lipophilic Substituents in the 5- and/or 6-Positions of the 1,4-Dioxane Nucleus” (J Med Chem, 2020).
# The source made the active and inactive calls. The rule behind the calls is not given here.
# How the values were obtained:
# [1] = target: T1, Muscarinic acetylcholine receptor (Mus musculus) (UniProt Q920H4+Q9ERZ4+P12657+P32211+Q9ERZ3); assay: Activity at muscarinic receptor in BALB/c mouse MSC assessed as reduction in cell viability at 10^-4M incubated for 24 hrs by Cell-titer 96 aqueous one solution reagent based assay
# Summary of the method: (§1)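 Bone-marrow MSCs from mouse, cultured for 2 weeks, then seeded at 5,000 cells/well in DMEM with 10% heat-inactivated FCS. Exposed to compound at 10–4 to 10–10 M for 24 h, with vehicle (DMSO) and untreated controls. Viability read by MTS reagent (2 h, 5% CO2) as absorbance at 490 nm. Mean ± SEM of four independent experiments.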
# [2] = target: T1, Muscarinic acetylcholine receptor (Mus musculus); details: BALB/c, 10^-10M
# [3] = target: T1, Muscarinic acetylcholine receptor (Mus musculus); assay: Activity at muscarinic receptor in BALB/c mouse MSC assessed as increase in cell viability at 10^-10M incubated for 24 hrs by Cell-titer 96 aqueous one solution reagent based assay; summary of the method: as §1
# [4] = target: T1, Muscarinic acetylcholine receptor (Mus musculus); assay: Antagonist activity at muscarinic receptor in BALB/c mouse MSC assessed as inhibition of carbachol-induced increase in cell viability at 10^-4 to 10^-10M incubated for 24 hrs by Cell-titer 96 aqueous one solution reagent based assay
# Summary of the method: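 Mouse bone-marrow MSCs kept as adherent cultures, with medium changes, for 2 weeks, then plated at 5,000 cells/well in DMEM with 10% HIFCS. Antagonist (10–4 to 10–10 M) given for 1 h, medium replaced, then carbachol 10–10 M for 24 h. Viability read by MTS, 2 h incubation, absorbance 490 nm. Controls were vehicle (DMSO) and untreated cells. Four independent experiments, mean ± SEM.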
# [5] = target: T2, Muscarinic acetylcholine receptor M1 (Homo sapiens, UniProt P11229); assay: Displacement of [3H]NMS from human recombinant muscarinic receptor M1 expressed in CHO-K1 cell membranes incubated for 2 hrs by scintillation counting method
# T2 sequence (P11229 whole entry): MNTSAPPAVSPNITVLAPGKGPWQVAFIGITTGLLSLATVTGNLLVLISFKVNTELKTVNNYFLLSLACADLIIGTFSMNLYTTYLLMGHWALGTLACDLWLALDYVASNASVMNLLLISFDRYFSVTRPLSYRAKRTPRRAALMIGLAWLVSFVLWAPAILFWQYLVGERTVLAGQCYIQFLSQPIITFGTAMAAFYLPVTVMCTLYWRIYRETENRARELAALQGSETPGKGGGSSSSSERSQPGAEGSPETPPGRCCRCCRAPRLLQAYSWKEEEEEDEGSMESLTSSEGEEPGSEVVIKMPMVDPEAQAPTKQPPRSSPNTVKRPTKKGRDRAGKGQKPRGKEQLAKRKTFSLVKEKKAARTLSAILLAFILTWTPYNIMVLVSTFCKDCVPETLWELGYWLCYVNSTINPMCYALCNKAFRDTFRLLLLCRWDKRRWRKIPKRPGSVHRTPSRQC
# Summary of the method: (§2)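 Membranes from CHO-K1 cells stably expressing each human subtype, homogenised in 25 mM sodium phosphate, 5 mM MgCl2, pH 7.4. About 25–70 μg/mL protein incubated with 0.2 nM [3H]NMS and test compound for 2 h at r.t. Nonspecific binding defined with 10 μM atropine. Filtration, then counting. Four-parameter logistic fit gave IC50, converted to Ki. Mean ± S.E.M. of ≥3 experiments in duplicate.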
# [6] = target: Muscarinic acetylcholine receptor M3 (Homo sapiens, UniProt P20309); assay: Displacement of [3H]NMS from human recombinant muscarinic receptor M3 expressed in CHO-K1 cell membranes incubated for 2 hrs by scintillation counting method; summary of the method: as §2
# [7] = target: T3, Muscarinic acetylcholine receptor M5 (Homo sapiens, UniProt P08912); assay: Displacement of [3H]NMS from human recombinant muscarinic receptor M5 expressed in CHO-K1 cell membranes incubated for 2 hrs by scintillation counting method
# T3 sequence (P08912 whole entry): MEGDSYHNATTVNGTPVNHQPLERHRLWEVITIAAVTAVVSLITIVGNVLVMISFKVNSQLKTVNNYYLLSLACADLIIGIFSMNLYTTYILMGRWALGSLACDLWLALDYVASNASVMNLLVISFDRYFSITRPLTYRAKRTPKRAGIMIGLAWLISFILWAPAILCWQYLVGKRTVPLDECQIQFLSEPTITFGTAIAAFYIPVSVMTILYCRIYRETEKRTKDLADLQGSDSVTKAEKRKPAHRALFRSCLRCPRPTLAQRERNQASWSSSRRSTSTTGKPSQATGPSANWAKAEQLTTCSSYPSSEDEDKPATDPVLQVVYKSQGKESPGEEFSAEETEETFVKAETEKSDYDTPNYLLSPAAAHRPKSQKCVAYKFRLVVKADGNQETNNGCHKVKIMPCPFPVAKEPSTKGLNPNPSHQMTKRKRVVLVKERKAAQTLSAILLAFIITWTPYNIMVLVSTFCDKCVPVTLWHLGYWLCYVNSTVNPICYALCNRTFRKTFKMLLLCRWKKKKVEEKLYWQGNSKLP
# Summary of the method: (§3)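 CHO-K1 membranes stably expressing hM4 or hM5, at about 25–70 μg/mL protein, in 25 mM sodium phosphate with 5 mM MgCl2, pH 7.4. Competition with 0.2 nM [3H]NMS for 2 h at r.t.; nonspecific binding defined with 10 μM atropine. Filtration, then scintillation counting. IC50 from four-parameter logistic fit, converted to Ki. Mean ± S.E.M. of ≥3 experiments, each in duplicate.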
# [8] = target: T4, Muscarinic acetylcholine receptor M2 (Homo sapiens, UniProt P08172); assay: Displacement of [3H]NMS from human recombinant muscarinic receptor M2 expressed in CHO-K1 cell membranes incubated for 2 hrs by scintillation counting method; summary of the method: as §2
# T4 sequence (P08172 whole entry): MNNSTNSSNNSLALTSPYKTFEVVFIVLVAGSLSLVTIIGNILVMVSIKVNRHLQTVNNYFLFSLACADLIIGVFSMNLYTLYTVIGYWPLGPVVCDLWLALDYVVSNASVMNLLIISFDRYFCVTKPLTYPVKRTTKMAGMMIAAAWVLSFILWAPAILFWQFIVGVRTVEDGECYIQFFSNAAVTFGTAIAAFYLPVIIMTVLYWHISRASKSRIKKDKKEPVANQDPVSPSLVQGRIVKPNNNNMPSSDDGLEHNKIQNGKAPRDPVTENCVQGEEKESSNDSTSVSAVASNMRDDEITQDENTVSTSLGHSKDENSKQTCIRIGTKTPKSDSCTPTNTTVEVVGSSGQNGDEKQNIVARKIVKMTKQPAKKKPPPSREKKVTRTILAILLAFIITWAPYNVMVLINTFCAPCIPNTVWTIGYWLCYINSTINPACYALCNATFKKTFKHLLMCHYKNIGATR
# [9] = target: T5, Muscarinic acetylcholine receptor M4 (Homo sapiens, UniProt P08173); assay: Displacement of [3H]NMS from human recombinant muscarinic receptor M4 expressed in CHO-K1 cell membranes incubated for 2 hrs by scintillation counting method; summary of the method: as §3
# T5 sequence (P08173 whole entry): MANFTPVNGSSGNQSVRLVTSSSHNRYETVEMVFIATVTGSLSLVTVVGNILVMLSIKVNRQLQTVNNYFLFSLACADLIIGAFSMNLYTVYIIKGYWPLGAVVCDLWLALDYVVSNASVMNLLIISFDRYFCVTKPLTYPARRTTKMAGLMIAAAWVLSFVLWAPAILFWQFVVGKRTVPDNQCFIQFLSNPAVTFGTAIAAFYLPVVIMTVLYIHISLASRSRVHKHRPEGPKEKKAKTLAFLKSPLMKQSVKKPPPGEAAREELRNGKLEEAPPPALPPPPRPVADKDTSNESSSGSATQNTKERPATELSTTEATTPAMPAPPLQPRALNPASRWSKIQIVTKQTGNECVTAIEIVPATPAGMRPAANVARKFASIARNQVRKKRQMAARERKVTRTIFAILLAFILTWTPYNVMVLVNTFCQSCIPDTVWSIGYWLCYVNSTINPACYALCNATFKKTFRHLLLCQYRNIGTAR
# Chain of Muscarinic acetylcholine receptor M3 (P20309 whole entry): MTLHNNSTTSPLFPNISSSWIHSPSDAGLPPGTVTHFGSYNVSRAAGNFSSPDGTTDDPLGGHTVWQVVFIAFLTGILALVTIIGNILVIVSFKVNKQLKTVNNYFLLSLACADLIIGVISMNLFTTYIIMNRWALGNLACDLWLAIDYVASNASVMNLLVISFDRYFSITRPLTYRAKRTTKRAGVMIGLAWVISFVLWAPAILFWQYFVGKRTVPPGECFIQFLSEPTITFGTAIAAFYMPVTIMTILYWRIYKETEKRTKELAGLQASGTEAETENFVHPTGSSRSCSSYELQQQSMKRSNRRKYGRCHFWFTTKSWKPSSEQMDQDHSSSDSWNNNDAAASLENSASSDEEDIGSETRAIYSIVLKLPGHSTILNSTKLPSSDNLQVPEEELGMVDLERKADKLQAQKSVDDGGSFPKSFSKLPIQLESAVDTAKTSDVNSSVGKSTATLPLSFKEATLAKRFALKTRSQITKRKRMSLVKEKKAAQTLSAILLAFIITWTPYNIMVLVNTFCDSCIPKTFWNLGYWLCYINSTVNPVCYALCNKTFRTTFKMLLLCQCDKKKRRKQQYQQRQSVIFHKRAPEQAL
SMILES,Activity [1],inhibition [2],Activity [3],inhibition [4],Ki [5],Ki [6],Ki [7],Ki [8],Ki [9]
CN1[C@@H]2CC[C@H]1C[C@@H](OC(=O)C(CO)c1ccccc1)C2 (stereo partly specified),Active,Active,Active,,,,,,
C[N+](C)(C)C[C@@H]1COC[C@](c2ccccc2)(C2CCCCC2)O1 (relative stereo),Active,,Active,Active,,,,,
O=C(O[C@H]1C[C@H]2CC[C@@H](C1)[N+]21CCCC1)C(O)(c1ccccc1)c1ccccc1 [TROSPIUM CHLORIDE],,,,,3.47 nM,1.02 nM,6.03 nM,1.15 nM,1.45 nM
